ChEMBL document CHEMBL1157101, “A series of alpha-heterocyclic carboxaldehyde thiosemicarbazones inhibit topoisomerase IIalpha catalytic activity” (J Med Chem, 2010)
Calls of active or inactive are those of the source. No cut-off for these calls is given here.

Experiments:
MDA-MB-231 = test: Antiproliferative activity against human MDA-MB-231 cells after 72 hrs by sulforhodamine B assay; format: functional, cell-based; conditions: MDA-MB-231, 72 h
How it was run: (§1)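 Cells seeded and exposed in triplicate to graded compound concentrations for 72 h. Suspension cells read by MTT conversion to coloured product; adherent cells read by sulforhodamine B. IC50 (50% growth inhibition versus untreated control) derived by the Logit method.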

MDA-MB-435 = test: Antiproliferative activity against human MDA-MB-435 cells after 72 hrs by sulforhodamine B assay; format: functional, cell-based; conditions: MDA-MB-435, 72 h; how it was run: as §1
[1] = target: T1, DNA topoisomerase 2-alpha (Homo sapiens, UniProt P11388); test: Inhibition of topoisomerase 2alpha assessed as antagonization of etoposide-mediated prestrand passage DNA cleavage in absence of ATP
T1 sequence (P11388 whole entry): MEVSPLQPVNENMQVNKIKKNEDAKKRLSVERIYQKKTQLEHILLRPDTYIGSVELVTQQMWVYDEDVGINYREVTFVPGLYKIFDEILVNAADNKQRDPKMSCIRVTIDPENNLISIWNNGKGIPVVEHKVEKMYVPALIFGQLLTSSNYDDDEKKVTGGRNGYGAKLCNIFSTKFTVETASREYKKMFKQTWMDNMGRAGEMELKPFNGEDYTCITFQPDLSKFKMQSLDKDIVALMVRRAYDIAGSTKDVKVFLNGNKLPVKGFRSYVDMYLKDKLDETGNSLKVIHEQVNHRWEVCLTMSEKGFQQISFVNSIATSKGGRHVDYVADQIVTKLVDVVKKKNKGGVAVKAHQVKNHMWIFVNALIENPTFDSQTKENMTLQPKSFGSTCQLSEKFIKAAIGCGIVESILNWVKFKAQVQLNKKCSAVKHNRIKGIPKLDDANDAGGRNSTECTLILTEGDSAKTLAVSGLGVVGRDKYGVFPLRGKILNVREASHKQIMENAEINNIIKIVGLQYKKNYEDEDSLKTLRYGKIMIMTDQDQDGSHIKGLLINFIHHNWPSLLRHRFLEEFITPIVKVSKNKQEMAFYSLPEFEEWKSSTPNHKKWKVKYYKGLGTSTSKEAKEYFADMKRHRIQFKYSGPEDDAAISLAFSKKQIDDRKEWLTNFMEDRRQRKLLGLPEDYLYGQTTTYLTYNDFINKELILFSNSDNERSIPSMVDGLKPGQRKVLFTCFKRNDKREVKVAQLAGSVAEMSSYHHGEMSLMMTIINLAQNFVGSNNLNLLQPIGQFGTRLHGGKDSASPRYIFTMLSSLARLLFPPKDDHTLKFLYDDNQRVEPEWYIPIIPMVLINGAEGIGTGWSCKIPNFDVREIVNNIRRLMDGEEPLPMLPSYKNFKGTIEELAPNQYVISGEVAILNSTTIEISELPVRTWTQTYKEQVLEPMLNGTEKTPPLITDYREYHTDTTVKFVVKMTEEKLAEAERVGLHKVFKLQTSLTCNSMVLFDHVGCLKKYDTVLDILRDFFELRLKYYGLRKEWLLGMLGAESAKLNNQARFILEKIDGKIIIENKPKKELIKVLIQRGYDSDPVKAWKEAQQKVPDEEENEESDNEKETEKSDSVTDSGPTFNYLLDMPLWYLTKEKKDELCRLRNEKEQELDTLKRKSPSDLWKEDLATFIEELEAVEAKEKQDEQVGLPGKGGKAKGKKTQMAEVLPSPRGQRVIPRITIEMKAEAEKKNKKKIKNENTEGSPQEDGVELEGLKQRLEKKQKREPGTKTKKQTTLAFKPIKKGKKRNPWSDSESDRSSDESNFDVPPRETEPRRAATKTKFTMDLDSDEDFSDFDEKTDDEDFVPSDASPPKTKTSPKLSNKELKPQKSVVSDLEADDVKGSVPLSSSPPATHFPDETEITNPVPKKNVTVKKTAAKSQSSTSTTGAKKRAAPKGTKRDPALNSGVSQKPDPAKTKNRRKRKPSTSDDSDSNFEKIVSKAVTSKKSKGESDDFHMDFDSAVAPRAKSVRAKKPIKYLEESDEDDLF

NCI-H23 = test: Antiproliferative activity against human NCI-H23 cells after 72 hrs by sulforhodamine B assay; format: functional, cell-based; conditions: NCI-H23, 72 h; how it was run: as §1
SMMC-7721 = test: Antiproliferative activity against human SMMC7721 cells after 72 hrs by sulforhodamine B assay; format: functional, cell-based; conditions: SMMC-7721, 72 h; how it was run: as §1
[2] = target: T1, DNA topoisomerase 2-alpha; test: Inhibition of topoisomerase-2 alpha in human HL60/MX2 cells assessed as antagonization of etoposide-mediated enzyme-DNA cleavage complex at 100 uM; format: cell-based
CCRF S-180 [3] = test: Antitumor activity against mouse S180 cells transplanted in Kunming mouse assessed as inhibition of tumor growth at 50 mg/kg/day, ip for 7 days; format: functional; conditions: CCRF S-180, ip, 168 h, route intraperitoneal
How it was run: (§2)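 Female Kunming mice, 7 weeks old, 18-22 g, inoculated sc in the right armpit with S-180 sarcoma. Dosing began the next day, ip daily for 7 days; normal saline given iv as control. Tumours excised and weighed after treatment. Inhibitory rate (%) = (mean control tumour weight − mean treated tumour weight)/mean control tumour weight × 100.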

[4] = target: T1, DNA topoisomerase 2-alpha; test: Inhibition of topoisomerase-2 alpha in human HT-29 cells assessed as reversal of etoposide-mediated DNA double strand break after 1 hr measured as phosphorylated histone2A level by immunostaining; format: cell-based
[5] = target: T1, DNA topoisomerase 2-alpha; test: Binding affinity to human topoisomerase 2 alpha ATPase domain in presence of ATP
How it was run: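 Surface plasmon resonance. Human Topo IIα ATPase domain immobilised on CM5 chips after activation of surface carboxyl groups. Serial compound dilutions flowed over the chip and sensorgrams recorded. KD obtained by steady-state affinity fitting.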

[6] = target: T2, DNA topoisomerase 1 (Homo sapiens) (UniProt P11387); test: Inhibition of topoisomerase 1-mediated unwinding of supercoiled DNA assessed as DNA intercalation
T2 sequence (whole entry): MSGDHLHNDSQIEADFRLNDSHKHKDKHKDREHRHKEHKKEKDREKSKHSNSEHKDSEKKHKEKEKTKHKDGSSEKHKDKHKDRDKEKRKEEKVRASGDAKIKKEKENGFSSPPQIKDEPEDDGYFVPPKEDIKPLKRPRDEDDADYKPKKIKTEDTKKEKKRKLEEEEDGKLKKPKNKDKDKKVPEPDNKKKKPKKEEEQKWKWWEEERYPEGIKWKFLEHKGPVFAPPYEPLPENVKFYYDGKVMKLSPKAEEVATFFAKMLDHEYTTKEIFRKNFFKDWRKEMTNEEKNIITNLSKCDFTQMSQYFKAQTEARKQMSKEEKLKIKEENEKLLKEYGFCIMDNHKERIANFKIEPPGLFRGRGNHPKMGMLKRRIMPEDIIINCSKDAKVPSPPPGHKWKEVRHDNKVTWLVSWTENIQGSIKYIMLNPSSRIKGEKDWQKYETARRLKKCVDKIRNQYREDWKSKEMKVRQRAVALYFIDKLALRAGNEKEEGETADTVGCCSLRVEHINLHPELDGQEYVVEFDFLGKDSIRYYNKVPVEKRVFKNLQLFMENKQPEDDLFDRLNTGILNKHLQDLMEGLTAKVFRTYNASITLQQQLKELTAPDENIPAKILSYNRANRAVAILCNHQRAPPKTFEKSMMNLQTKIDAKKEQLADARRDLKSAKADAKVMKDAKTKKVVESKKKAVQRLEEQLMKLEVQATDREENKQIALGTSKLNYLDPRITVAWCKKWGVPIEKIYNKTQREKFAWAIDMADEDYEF

[7] = target: T2, DNA topoisomerase 1 (Homo sapiens); test: Inhibition of human topoisomerase 1-mediated relaxation of pBR322 up to 125 uM
HT-29 = test: Cell cycle arrest in nocodazole pretreated human HT-29 cells assessed as accumulation at M phase at 1 uM after 24 hrs; format: functional, cell-based
How it was run: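 HT-29 cells stained with propidium iodide; cell-cycle distribution determined by flow cytometry.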

MCF7 = test: Antiproliferative activity against human MCF7 cells after 72 hrs by sulforhodamine B assay; format: functional, cell-based; conditions: MCF7, 72 h
MKN-45 = test: Antiproliferative activity against human MKN45 cells after 72 hrs by sulforhodamine B assay; format: functional, cell-based; conditions: MKN-45, 72 h; how it was run: as §1
MKN-28 = test: Antiproliferative activity against human MKN28 cells after 72 hrs by sulforhodamine B assay; format: functional, cell-based; conditions: MKN-28, 72 h; how it was run: as §1
[8] = target: T1, DNA topoisomerase 2-alpha; test: Inhibition of topoisomerase-2 alpha in human HT-29 cells assessed as reversal of etoposide-mediated DNA double strand break measured as phosphorylated histone2A level at 100 uM by immunostaining; format: cell-based
SGC-7901 = test: Antiproliferative activity against human SGC7901 cells after 72 hrs by sulforhodamine B assay; format: functional, cell-based; conditions: SGC-7901, 72 h; how it was run: as §1
[9] = target: T1, DNA topoisomerase 2-alpha; test: Inhibition of human topoisomerase 2alpha-mediated relaxation of pBR322 at 25 uM
U-937 = test: Antiproliferative activity against human U937 cells after 72 hrs by sulforhodamine B assay; format: functional, cell-based; conditions: U-937, 72 h; how it was run: as §1
[10] = target: T1, DNA topoisomerase 2-alpha; test: Inhibition of human topoisomerase 2alpha ATPase domain assessed as ATP hydrolysis
How it was run: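 NADH-coupled ATPase assay at 37 °C in 100 μL. Contains 2 μg Topo IIα ATPase domain (or 18 nM Topo IIα), 0.2 μg pBR322, 1 mM ATP, 2 mM PEP, 0.16 mM NADH, 5 U pyruvate kinase and 8 U lactate dehydrogenase.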

CCRF S-180 [11] = test: Antitumor activity against mouse S180 cells transplanted in Kunming mouse assessed as inhibition of tumor growth at 12.5 mg/kg/day, ip for 7 days; format: functional; conditions: CCRF S-180, ip, 168 h, route intraperitoneal; how it was run: as §2
[12] = target: T1, DNA topoisomerase 2-alpha; test: Inhibition of human topoisomerase 2alpha-mediated decatenation of kDNA at 25 uM
Nucleic Acid = test: Inhibition of Fenton's reaction mediated DNA strand break in Escherichia coli pBR322 by gel electrophoresis; format: nucleic-acid assay
How it was run: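 pBR322 (0.2 μg) incubated 30 min at room temperature in 13 mM Hepes pH 7.2 with 1 mM H2O2 and 10 μM FeSO4 plus compound. Run on 1% agarose containing 0.1 μg/mL ethidium bromide at 90 V for 60 min. Bands quantified; % supercoiled = 1.4SC/(L+OC+1.4SC)×100.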

[13] = Antiproliferative activity against human Rh30 cells after 72 hrs by sulforhodamine B assay; format: functional, cell-based; conditions: SJRH30, 72 h; how it was run: as §1
HCT-116 = test: Antiproliferative activity against human HCT116 cells after 72 hrs by sulforhodamine B assay; format: functional, cell-based; conditions: HCT-116, 72 h; how it was run: as §1
HeLa = test: Antiproliferative activity against human HeLa cells after 72 hrs by sulforhodamine B assay; format: functional, cell-based; how it was run: as §1

CN(C)C(=S)N/N=C/c1ccc2ccccc2n1
IC50 (MDA-MB-231): 0.02 µM | IC50 (MDA-MB-435): 0.37 µM | inhibition [1]: inactive | IC50 (NCI-H23): 0.08 µM | IC50 (SMMC-7721): 0.24 µM | inhibition [2]: Active | inhibition in vivo at 50 mg/kg/day (CCRF S-180 [3]): 76.7% | inhibition [4]: Dose-dependent effect | Activity [5]: inactive | inhibition [6]: inactive | inhibition [7]: inactive | Activity (HT-29): Active | IC50 (MCF7): 0.34 µM | IC50 (MKN-45): 0.83 µM | IC50 (MKN-28): 0.17 µM | inhibition [8]: Active | IC50 (SGC-7901): 0.03 µM | inhibition [9]: inactive | IC50 (U-937): 0.03 µM | inhibition [10]: Dose-dependent effect | inhibition in vivo at 12.5 mg/kg/day (CCRF S-180 [11]): 17.6% | inhibition [12]: Active | inhibition (Nucleic Acid): Dose-dependent effect | IC50 [13]: 0.002 µM | IC50 (HCT-116): 0.22 µM | IC50 (HeLa): 0.09 µM
